{
  "source": "ChEMBL document CHEMBL1142157",
  "about": "“Optimal antimicrobial catheter lock solution, using different combinations of minocycline, EDTA, and 25-percent ethanol, rapidly eradicates organisms embedded in biofilm” (2007)",
  "type_in_all_cases": "functional",
  "key": {"Staphylococcus aureus [1]": {"tested_on": "Staphylococcus aureus", "assay": "Antimicrobial activity against methicillin-resistant Staphylococcus aureus embedded in MRD biofilm model at 3 mg/ml after 15 mins", "procedure,_shortened": "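MRSA clinical isolates from catheter-related bacteremia. Infusate of 2 × 10^5 CFU/ml in 5% dextrose water pumped through a modified Robbins device at 60 ml/h for 8 h at 37°C, then 10 h further incubation and a 2 h saline flush. Catheter segments soaked in drug in Mueller-Hinton broth for 15 min at 37°C, scrape-sonicated in TSB, plated on blood agar overnight. Mean CFU/ml, capped at 500.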"}, "Staphylococcus aureus [2]": {"tested_on": "Staphylococcus aureus", "assay": "Antimicrobial activity against methicillin-resistant Staphylococcus aureus embedded in MRD biofilm model at 3 mg/ml after 15 mins in drug assessed as 24 hr regrowth", "procedure,_shortened": "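MRSA biofilm grown on catheter segments in a modified Robbins device: 5% dextrose infusate at 2 × 10^5 CFU/ml, 60 ml/h for 8 h at 37°C, then 10 h incubation and a saline flush. Segments exposed to drug in broth for 15 min at 37°C, then reincubated 24 h at 37°C in Mueller-Hinton broth, scrape-sonicated and plated on blood agar. Mean CFU/ml, capped at 500.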"}, "Staphylococcus aureus [3]": {"tested_on": "Staphylococcus aureus", "assay": "Antimicrobial activity against methicillin-resistant Staphylococcus aureus in silicone disk biofilm at 3 mg/ml after 60 mins", "procedure,_shortened": "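Silicone disks preconditioned in human plasma for 24 h at 37°C with shaking, then shaken 24 h at 37°C with MRSA at 5.5 × 10^5 cells/ml in MHB. Disks washed 30 min in 0.9% saline, exposed to drug for 1 h at 37°C, sonicated 5 min in saline, vortexed and plated on blood agar overnight. 5–10 replicates. Mean CFU/ml, capped at 5,000.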"}, "Staphylococcus aureus [4]": {"tested_on": "Staphylococcus aureus", "assay": "Antimicrobial activity against methicillin-resistant Staphylococcus aureus in silicone disk biofilm at 3 mg/ml after 60 mins in drug assessed as 24 hr regrowth", "procedure,_shortened": "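MRSA biofilm on plasma-coated silicone disks (inoculum 5.5 × 10^5 cells/ml in MHB, 24 h, 37°C, shaking), saline-washed, then exposed to drug for 1 h at 37°C. Disks washed in saline, incubated overnight at 37°C in Trypticase soy broth, sonicated 5 min in that broth and plated on blood agar. 5–10 replicates. Mean CFU/ml, capped at 5,000.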"}, "Candida parapsilosis [5]": {"tested_on": "Candida parapsilosis", "assay": "Antimicrobial activity against Candida parapsilosis embedded in MRD biofilm at 3 mg/ml after 15 mins", "procedure,_shortened": "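MRD catheter segments colonized by infusing C. parapsilosis-infected 5% dextrose (2 × 10^2 CFU/ml) at 60 ml/h for 8 h at 37°C, then incubated 10 h more and flushed with saline 2 h. Segments soaked 15 min at 37°C in drug in Mueller-Hinton broth (MHB alone as control). Then scrape-sonicated 5 min in Trypticase soy broth and plated on blood agar overnight. Mean CFU/ml ± SD reported, capped at 500.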"}, "Candida parapsilosis [6]": {"tested_on": "Candida parapsilosis", "assay": "Antimicrobial activity against Candida parapsilosis embedded in MRD biofilm at 3 mg/ml after 15 mins in drug assessed as 24 hr regrowth", "procedure,_shortened": "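MRD C. parapsilosis-colonized segments were soaked 15 min at 37°C in drug in broth. A second set was reincubated 24 h at 37°C in Mueller-Hinton broth, scrape-sonicated and plated on sheep blood agar overnight. Regrowth is given as mean CFU/ml ± SD, capped at 500.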"}, "Candida parapsilosis [7]": {"tested_on": "Candida parapsilosis", "assay": "Antimicrobial activity against Candida parapsilosis in silicone disk biofilm at 3 mg/ml after 60 mins in drug assessed as 24 hr regrowth", "procedure,_shortened": "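C. parapsilosis biofilm on plasma-coated silicone disks was exposed 1 h at 37°C to drug, then saline-washed and incubated overnight at 37°C in Trypticase soy broth. Disks were then sonicated 5 min in that broth and plated on sheep blood agar. 5–10 replicates; regrowth is given as mean CFU/ml ± SD, capped at 5,000.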"}, "Candida parapsilosis [8]": {"tested_on": "Candida parapsilosis", "assay": "Antimicrobial activity against Candida parapsilosis in silicone disk biofilm at 3 mg/ml after 60 mins", "procedure,_shortened": "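Silicone disks were preconditioned in human plasma for 24 h at 37°C with shaking. They were then colonized 24 h with C. parapsilosis at 5.5 × 10^5 cells/ml in MHB and washed 30 min in saline. Disks were exposed 1 h at 37°C to drug or MHB, sonicated 5 min in saline, vortexed and plated on blood agar. 5–10 replicates; mean CFU/ml ± SD, capped at 5,000.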"}},
  "data": [
    {"smiles": "CN(C)c1ccc(O)c2c1C[C@H]1C[C@H]3[C@H](N(C)C)C(O)=C(C(N)=O)C(=O)[C@@]3(O)C(O)=C1C2=O", "note": "[MINOCYCLINE]", "values": [
      {"measurement": "CFU/ml", "setting": "Staphylococcus aureus [1]", "result": 324},
      {"measurement": "CFU/ml", "setting": "Staphylococcus aureus [2]", "result": 308},
      {"measurement": "CFU/ml", "setting": "Staphylococcus aureus [3]", "result": 5000},
      {"measurement": "CFU/ml", "setting": "Staphylococcus aureus [4]", "result": 5000},
      {"measurement": "CFU/ml", "setting": "Candida parapsilosis [5]", "result": 138},
      {"measurement": "CFU/ml", "setting": "Candida parapsilosis [6]", "result": 500},
      {"measurement": "CFU/ml", "setting": "Candida parapsilosis [7]", "result": 5000},
      {"measurement": "CFU/ml", "setting": "Candida parapsilosis [8]", "result": 5000}
    ]}
  ]
}
